Test results from ChEMBL document CHEMBL4402517, “Rational modification of Mannich base-type derivatives as novel antichagasic compounds: Synthesis, in vitro and in vivo evaluation” (Bioorg Med Chem, 2019).

Legend:
[1] = Genotoxicity in Salmonella typhimurium TA1535 harboring pSK1002 assessed as survival at 0.063 mg/ml in absence of Sprague-Dawley rat liver S9 fraction metabolic activation by SOS/umu assay relative to control; format: toxicity; settings: salmonella enterica subsp. enterica serovar typhimurium, read-out: Survival
Method in brief: (§1)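 Survival of S. typhimurium TA1535/pSK1002 exposed to a range of compound concentrations with or without S9 mix in 96-well format. Survival percentage measured as the cytotoxicity arm of the SOS/umu test. Concentrations with survival ≥80% are counted as non-cytotoxic.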

[2] = Genotoxicity in Salmonella typhimurium TA1535 harboring pSK1002 assessed as survival at 1 mg/ml in presence of Sprague-Dawley rat liver S9 fraction metabolic activation by SOS/umu assay relative to control; format: toxicity, subcellular; settings: salmonella enterica subsp. enterica serovar typhimurium, read-out: Survival; method in brief: as §1
[3] = Genotoxicity in Salmonella typhimurium TA1535 harboring pSK1002 assessed as umu gene induction at 1 mg/ml in absence of Sprague-Dawley rat liver S9 fraction metabolic activation by SOS/umu assay relative to control; format: toxicity; settings: salmonella enterica subsp. enterica serovar typhimurium, read-out: FC
Method in brief: (§2)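 umu induction in S. typhimurium TA1535/pSK1002, with or without S9 mix, in 96-well format. β-galactosidase read colorimetrically with ONPG substrate. Output given as relative units and induction factor (IF). The run is valid if positive controls reach IF ≥2. A compound counts as genotoxic at IF ≥2 at a concentration giving ≥80% bacterial survival.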

[4] = (§3) Toxicity in BALB/c mouse infected with Trypanosoma cruzi MHOM/Pe/2011/Arequipa;DTU 5 bloodstream trypomastigote assessed as change in serum lactate dehydrogenase level in acute phase at 20 mg/kg/day, po administered for 5 consecutive days starting from day 8 post infection and measured on day 100 post infection by biochemical analysis relative to control; format: organism-based; settings: in vivo
Method in brief: (§4)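 Female BALB/c mice (10–12 weeks, 14–20 g; groups of three) were infected i.p. with 5 × 10^5 Arequipa bloodstream trypomastigotes. Dosing was oral at 20 mg/kg/day for 5 days, from day 8 pi (acute) or day 70 pi (chronic), as a 2 mg/ml suspension in 5% DMSO/0.5% HPMC; controls received vehicle. Cyclophosphamide 200 mg/kg i.p. was given at day 80 pi. Serum was collected 2 days post-treatment and at necropsy by cardiac puncture and compared with infected untreated controls.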

Trypanosoma cruzi [5] = test: Trypanocidal activity against Trypanosoma cruzi trypomastigote form infected in African green monkey Vero cells assessed as ratio of infected cells at 50 uM measured after 72 hrs by Giemsa staining based assay relative to control; format: functional
Method in brief: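 Vero cells (1 × 10^4/well, on coverslips) were infected with trypomastigotes at MOI 10:1 for 24 h and washed three times with PBS. They were treated at 3.1, 6.25, 12.5, 25 and 50 µM for 72 h at 37 °C in 5% CO2. Infected cells were counted after Giemsa staining. Triplicates, two separate determinations.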

[6] = as §3, with “aspartate aminotransferase” for “lactate dehydrogenase”, “assay” for “analysis”; format: organism-based; settings: in vivo; method in brief: as §4
[7] = Genotoxicity in Salmonella typhimurium TA1535 harboring pSK1002 assessed as umu gene induction at 0.031 mg/ml in absence of Sprague-Dawley rat liver S9 fraction metabolic activation by SOS/umu assay relative to control; format: toxicity; settings: salmonella enterica subsp. enterica serovar typhimurium, read-out: FC; method in brief: as §2
[8] = Genotoxicity in Salmonella typhimurium TA1535 harboring pSK1002 assessed as umu gene induction at 0.25 mg/ml in absence of Sprague-Dawley rat liver S9 fraction metabolic activation by SOS/umu assay relative to control; format: toxicity; settings: salmonella enterica subsp. enterica serovar typhimurium, read-out: FC; method in brief: as §2
[9] = as §3, with “decrease” for “change”, “chronic” for “acute”, “70” for “8”, “infection” for “infection and”, “infection” for “infection by biochemical analysis”; format: organism-based; design: scale not given: the % may be the effect or the level left; settings: in vivo; method in brief: as §4
[10] = as §3, with “as decrease” for “as change”, “serum alkaline phosphatase” for “serum lactate dehydrogenase”, “measured at” for “measured on”, “day 14” for “day 100”; format: organism-based; design: scale not given: the % may be the effect or the level left; settings: in vivo; method in brief: as §4
[11] = Genotoxicity in Salmonella typhimurium TA1535 harboring pSK1002 assessed as umu gene induction at 1 mg/ml in presence of Sprague-Dawley rat liver S9 fraction metabolic activation by SOS/umu assay relative to control; format: toxicity, subcellular; settings: salmonella enterica subsp. enterica serovar typhimurium, read-out: FC; method in brief: as §2
[12] = Genotoxicity in Salmonella typhimurium TA1535 harboring pSK1002 assessed as umu gene induction at 0.002 mg/ml in absence of Sprague-Dawley rat liver S9 fraction metabolic activation by SOS/umu assay relative to control; format: toxicity; settings: salmonella enterica subsp. enterica serovar typhimurium, read-out: FC; method in brief: as §2
[13] = (§5) Toxicity in BALB/c mouse infected with Trypanosoma cruzi MHOM/Pe/2011/Arequipa;DTU 5 bloodstream trypomastigotes assessed as decrease in serum alkaline phosphatase level in chronic phase at 20 mg/kg/day, po administered for 5 consecutive days starting from day 70 post infection measured on day 100 post infection relative to control; format: organism-based; design: scale not given: the % may be the effect or the level left; settings: in vivo; method in brief: as §4
[14] = as §3, with “decrease” for “change”, “alkaline phosphatase” for “lactate dehydrogenase”; format: organism-based; design: scale not given: the % may be the effect or the level left; settings: in vivo; method in brief: as §4
[15] = Genotoxicity in Salmonella typhimurium TA1535 harboring pSK1002 assessed as survival at 0.063 mg/ml in presence of Sprague-Dawley rat liver S9 fraction metabolic activation by SOS/umu assay relative to control; format: toxicity, subcellular; settings: salmonella enterica subsp. enterica serovar typhimurium, read-out: Survival; method in brief: as §1
[16] = Genotoxicity in Salmonella typhimurium TA1535 harboring pSK1002 assessed as survival at 0.004 mg/ml in absence of Sprague-Dawley rat liver S9 fraction metabolic activation by SOS/umu assay relative to control; format: toxicity; settings: salmonella enterica subsp. enterica serovar typhimurium, read-out: Survival; method in brief: as §1
[17] = Genotoxicity in Salmonella typhimurium TA1535 harboring pSK1002 assessed as survival at 0.016 mg/ml in presence of Sprague-Dawley rat liver S9 fraction metabolic activation by SOS/umu assay relative to control; format: toxicity, subcellular; settings: salmonella enterica subsp. enterica serovar typhimurium, read-out: Survival; method in brief: as §1
Trypanosoma cruzi [18] = test: Inhibition of Trypanosoma cruzi MHOM/Pe/2011/Arequipa;DTU 5 epimastigote Fe-SOD at 6.3 uM relative to control
Method in brief: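 Fe-SOD excreted by exponentially growing T. cruzi Arequipa epimastigotes cultured in supplemented MTL at 28 °C. Protein quantified by Bradford. SOD activity measured by the Beyer–Fridovich method. IC50 from inhibition curves by nonlinear regression. Mean of three independent determinations ± standard deviation.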

[19] = Genotoxicity in Salmonella typhimurium TA1535 harboring pSK1002 assessed as umu gene induction at 0.031 mg/ml in presence of Sprague-Dawley rat liver S9 fraction metabolic activation by SOS/umu assay relative to control; format: toxicity, subcellular; settings: salmonella enterica subsp. enterica serovar typhimurium, read-out: FC; method in brief: as §2
[20] = as §5, with “trypomastigote” for “trypomastigotes”, “total bilirubin” for “alkaline phosphatase”; format: organism-based; design: scale not given: the % may be the effect or the level left; settings: in vivo; method in brief: as §4
Trypanosoma cruzi [21] = test: Trypanocidal activity against Trypanosoma cruzi trypomastigote form infected in African green monkey Vero cells assessed as ratio of infected cells at 25 uM measured after 72 hrs by Giemsa staining based assay relative to control; format: functional
Method in brief: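 Vero cells in RPMI with 10% heat-inactivated FBS, seeded at 1 × 10^4/well on coverslips for 24 h at 37 °C, 5% CO2. Infected with bloodstream trypomastigotes at MOI 10:1 for 24 h, then washed three times with PBS. Compounds added at 3.1–50 µM for 72 h. Infected cells counted after Giemsa staining. Triplicates, two separate determinations.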

[22] = as §5, with “trypomastigote” for “trypomastigotes”, “urea” for “alkaline phosphatase”; format: organism-based; design: scale not given: the % may be the effect or the level left; settings: in vivo; method in brief: as §4

| SMILES | viability at 0.063 mg/ml [1] [%] | viability at 1 mg/ml [2] [%] | fold induction at 1 mg/ml [3] | Activity [4] [%] | Ratio (Trypanosoma cruzi [5]) [%] | Activity [6] [%] | fold induction at 0.031 mg/ml [7] | fold induction at 0.25 mg/ml [8] | Activity [9] | Activity [10] | fold induction at 1 mg/ml [11] | fold induction at 0.002 mg/ml [12] | Activity [13] | Activity [14] | viability at 0.063 mg/ml [15] [%] | viability at 0.004 mg/ml [16] [%] | viability at 0.016 mg/ml [17] [%] | inhibition (Trypanosoma cruzi [18]) [%] | fold induction at 0.031 mg/ml [19] | Activity [20] | other results |
| --- | --- | --- | --- | --- | --- | --- | --- | --- | --- | --- | --- | --- | --- | --- | --- | --- | --- | --- | --- | --- | --- |
| O=C(CCN1CCN(c2ccc(C(F)(F)F)cc2)CC1)c1ccc(O)cc1 | 117 | 216 | 0.16 | > 10 | 7 | > 10 | 0.66 | 0.52 | <= 30% | <= 30% | 0.37 | 0.74 | <= 30% | <= 30% | 92.9 | 127 | 110 | > 50 | 0.87 |  |  |
| O=C(Cn1ccnc1[N+](=O)[O-])NCc1ccccc1 [BENZNIDAZOLE] |  |  |  |  | 18 |  |  |  | <= 10% |  |  |  | <= 10% |  |  |  |  |  |  | <= 10% | Ratio (Trypanosoma cruzi [21]): 18%; Activity [22]: <= 30% |
| O=C(CCN1CCN(c2ccc(Cl)cc2)CC1)c1ccc(O)cc1 | 125 | 213 | 0.12 | > 10 |  | > 10 | 0.7 | 0.49 |  | <= 10% | 0.38 | 0.78 |  | <= 10% | 86.7 | 140 | 106 | > 50 | 0.83 | <= 10% | Ratio (Trypanosoma cruzi [21]): 19%; Activity [22]: <= 10% |
